Measured values of several laboratories.
Each line is one published result; the experiments were not run side by side.
Target: Serine/threonine-protein kinase PLK2 (PLK2, Homo sapiens, UniProt Q9NYY3)

Structure (SMILES) | assay | setting | quantity | result
N[C@@H]1CCN(c2nccc(-c3cnn4ncccc34)n2)C1 | binding | 1 µM | remaining binding | 100%
Cc1ccc(C(=O)Nc2ccc(CN3CCN(C)CC3)c(C(F)(F)F)c2)cc1C#Cc1cnc2cccnn12 | enzyme activity, inhibitor | 23.5 nM | remaining activity | 94%
CNC(=O)Nc1ccc2c(c1)[C@@]1(CC2)OC(=O)N(CC(=O)N(Cc2ccc(F)cc2)[C@@H](C)C(F)(F)F)C1=O | cell-free assay, competition with immobilised ligand | 1 µM | remaining binding | 92%
CC/C(=N\NC(=O)NCc1cccc(O)c1)c1ccc(O)c(C)c1O | enzyme activity, inhibitor | 0.1 µM | inhibition | 1.3%
COc1cc2ncnc(Nc3ccc(Oc4ccccc4)cc3C)c2cc1OC | enzyme activity, inhibitor | 1 µM | inhibition | 5%
Cc1sc(C(=O)NC2COC2)cc1-n1cc(NC(=O)Nc2c(F)cccc2Cl)cn1 | enzyme activity, inhibitor | 10 µM | remaining activity | 95.2%
CC(C)(C)c1nc2c(s1)c1nc(N)ncc1c1ccc(NS(=O)(=O)c3c(F)cccc3F)c(F)c12 | enzyme activity, inhibitor, radiometric | 1 µM | remaining activity | 91%
COc1cc(-c2cn(C3CCc4c(F)cccc4N(CC(F)(F)F)C3=O)nn2)ccc1-n1cnc(C)c1 (stereo not drawn) | cell-free assay, competition with immobilised ligand | 1 µM | remaining binding | 100%
COc1cc2c(Nc3ccc(Br)cc3F)ncnc2cc1OCC1CCN(C)CC1 | cell-free assay | 0.5 µM | remaining signal | 103%
COc1cc(Cl)c(C(=O)N[C@@H](CN[C@H]2CC[C@@H](N)CC2)Cc2ccc(C#N)cc2)cc1-c1ccc(CN[C@H](C)c2ccc(C)cc2)o1 | enzyme activity, inhibitor | 1 µM | remaining activity | 96%
CCN(CC)CCNC(=O)c1c(C)[nH]c(/C=C2\C(=O)Nc3ccc(F)cc32)c1C | enzyme activity, inhibitor | 0.3 µM | inhibition | -2%
CCCCN(CCCC)C(=O)CN1C[C@H](c2cc(OC)c3c(c2)OCO3)[C@@H](C(=O)O)[C@@H]1CC(C)(C)CCC | cell-free assay, competition with immobilised ligand | 1 µM | remaining binding | 67.1%
COc1cc(-c2cc(-c3ccc(N4CCNCC4)cc3)cnc2C)cc(OC)c1OC | enzyme activity, inhibitor | 0.1 µM | inhibition | 7%
C[S+]([O-])c1ccc(-c2nc(-c3ccncc3)c(-c3ccc(F)cc3)[nH]2)cc1 (stereo not drawn) | cell-free assay | 0.5 µM | remaining signal | 95.6%
O=C(O)[C@H]1[C@H](Cn2nnc3ccccc3c2=O)CC[C@@H]1C(=O)c1ccc(OCCC2CCOCC2)cc1 | cell-free assay, competition with immobilised ligand | 1 µM | remaining binding | 100%
Cc1ccc(Nc2nccc(N(C)c3ccc4c(C)n(C)nc4c3)n2)cc1S(N)(=O)=O | enzyme activity, inhibitor | 10 µM | inhibition | -4%
CC(C)(O)[C@H]1CC[C@H](Nc2ccc3ncc(-c4cccc(C(F)(F)F)c4)n3n2)CC1 | enzyme activity, inhibitor | 1 µM | remaining activity | 93.5%
COc1cc(Nc2c(C#N)cnc3cc(OCCCN4CCN(C)CC4)c(OC)cc23)c(Cl)cc1Cl | cell-free assay | 0.5 µM | remaining signal | 100%
O=C1CCc2cc(Nc3cc(OC4CCOCC4)c([N+](=O)[O-])cc3Cl)ccc2N1 | cell-free assay, competition with immobilised ligand | 1 µM | remaining binding | 92%
O=C1Nc2ccc(Cl)cc2C1=Cc1cc(Cl)c(O)c(Cl)c1 | cell-free assay | 0.5 µM | remaining signal | 95.4%
CO[C@@H](C)c1c(Nc2ccc([C@H](N(C)C(=O)C3CCS(=O)(=O)CC3)C(F)(F)F)cc2)cnc2cc(Cl)nn12 | cell-free assay, competition with immobilised ligand | 1 µM | remaining binding | 100%
Cc1ccc(NC(=O)c2ccc(C)c(C(F)(F)F)c2)cc1C#Cc1nn(C2CCC(O)CC2)c2ncnc(N)c12 (stereo not drawn) | cell-free assay | 10 µM | remaining signal | 109%
O=C(O)c1cc(-c2ccc(C3CCNCC3)cc2)c2ccc(-c3ccc(C(F)(F)F)cc3)cc2c1 | cell-free assay, competition with immobilised ligand | 1 µM | remaining binding | 100%
CNC(=O)c1cc(Oc2ccc(NC(=O)Nc3ccc(Cl)c(C(F)(F)F)c3)cc2)ccn1 | enzyme activity, inhibitor | 10 µM | inhibition | 15%
